{"source": "ChEMBL document CHEMBL1629556", "about": "(2008)", "key": {"[1]": {"test_system": "Staphylococcus aureus", "test": "Antibacterial activity against Staphylococcus aureus isolate 4666 assessed as reduction in bacterial count at 20 ug/ml after 24 hrs by time-kill assay", "assay_type": "functional, organism-based", "procedure,_shortened": "(§1)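 Overnight Mueller-Hinton broth cultures were diluted in cation-adjusted MH broth. About 10^6 to 10^7 CFU went into MH broth with 20 μg/ml dicloxacillin at 35°C. Viable counts were made by spreading 0.1 ml at 0, 1, 3, 6, 9, 14, 24, 30, 42 and 48 h. Three runs, with the median CFU plotted semilogarithmically.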"}, "[2]": {"test_system": "Staphylococcus aureus", "test": "Effect on growth of Staphylococcus aureus isolate 1326 assessed as highest compound concentration at which cell growth occurred measured after 48 hrs in presence of 2% NaCl", "assay_type": "functional", "procedure,_shortened": "(§2)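 Inocula of about 10^8 to 10^6 CFU came from a 4 McFarland suspension. Colonies were counted after 48 h at 35°C. Three runs, median CFU.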"}, "[3]": {"test_system": "Staphylococcus aureus", "test": "Antibacterial activity against Staphylococcus aureus isolate 2712 infected in Wistar rat thigh infection model assessed as bacterial load per gram of thigh at 200 mg/kg, sc administered 2 hrs postinfection and every 6 hrs thereafter for 1 day measured after 24 hrs (reference value: 8.6%)", "assay_type": "functional", "settings": "route subcutaneous"}, "[4]": {"test_system": "Staphylococcus aureus", "test": "Antibacterial activity against Staphylococcus aureus isolate 2712 by agar dilution method", "assay_type": "functional"}, "[5]": {"test_system": "Staphylococcus aureus", "test": "Antibacterial activity against Staphylococcus aureus isolate 1306 infected in Wistar rat thigh infection model assessed as bacterial load per gram of thigh at 200 mg/kg, sc administered 2 hrs postinfection and every 6 hrs thereafter for 1 day measured after 24 hrs (reference value: 8.6%)", "assay_type": "functional", "settings": "route subcutaneous"}, "[6]": {"test_system": "Staphylococcus aureus", "test": "Antibacterial activity against Staphylococcus aureus isolate 1326 by agar dilution method", "assay_type": "functional", "procedure,_shortened": "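mecA-positive clinical isolate collected October–November 2006, species confirmed on Vitek 2. MIC determined by agar dilution following CLSI guidelines, with 2-μg/ml concentration steps from 2 to 16 μg/ml.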"}, "[7]": {"test_system": "Staphylococcus aureus", "test": "Antibacterial activity against Staphylococcus aureus isolate 6083 by agar dilution method", "assay_type": "functional"}, "[8]": {"test_system": "Staphylococcus aureus", "test": "Antibacterial activity against Staphylococcus aureus isolate 6083 assessed as reduction in bacterial count at 20 ug/ml after 24 hrs by time-kill assay", "assay_type": "functional, organism-based", "procedure,_shortened": "as §1"}, "[9]": {"test_system": "Staphylococcus aureus", "test": "Antibacterial activity against mecA-negative Staphylococcus aureus isolate 29213 by agar dilution method", "assay_type": "functional"}, "[10]": {"test_system": "Staphylococcus aureus", "test": "Effect on growth of mecA-negative Staphylococcus aureus isolate 29213 by assessed as highest compound concentration at which cell growth occurred measured after 48 hrs", "assay_type": "functional", "procedure,_shortened": "(§3)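 Overnight cultures were set to 4 McFarland in cation-adjusted MH broth and spread at about 10^8, 10^7 and 10^6 CFU, or 10^4 if growth was confluent. Colonies were counted after 48 h at 35°C. Three runs, median CFU.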"}, "[11]": {"test_system": "Staphylococcus aureus", "test": "Antibacterial activity against Staphylococcus aureus isolate 2712 assessed as reduction in bacterial count at 20 ug/ml after 24 hrs by time-kill assay", "assay_type": "functional, organism-based", "procedure,_shortened": "as §1"}, "[12]": {"test_system": "Staphylococcus aureus", "test": "Antibacterial activity against mecA-negative Staphylococcus aureus isolate 29213 assessed as reduction in bacterial count at 20 ug/ml after 24 hrs by time-kill assay", "assay_type": "functional, organism-based", "procedure,_shortened": "as §1"}, "[13]": {"test_system": "Staphylococcus aureus", "test": "Effect on growth of Staphylococcus aureus isolate 4666 assessed as highest compound concentration at which cell growth occurred measured after 48 hrs", "assay_type": "functional", "procedure,_shortened": "as §3"}, "[14]": {"test_system": "Staphylococcus aureus", "test": "Antibacterial activity against Staphylococcus aureus isolate 29213 infected in Wistar rat thigh infection model assessed as bacterial load per gram of thigh at 200 mg/kg, sc administered 2 hrs postinfection and every 6 hrs thereafter for 1 day measured after 24 hrs (reference value: 8.6%)", "assay_type": "functional", "settings": "route subcutaneous"}, "[15]": {"test_system": "Staphylococcus aureus", "test": "Effect on growth of Staphylococcus aureus isolate 1326 assessed as highest compound concentration at which cell growth occurred measured after 48 hrs", "assay_type": "functional", "procedure,_shortened": "as §3"}, "[16]": {"test_system": "Staphylococcus aureus", "test": "Antibacterial activity against Staphylococcus aureus isolate 4666 by agar dilution method", "assay_type": "functional"}, "[17]": {"test_system": "Staphylococcus aureus", "test": "Antibacterial activity against Staphylococcus aureus isolate 1552 infected in Wistar rat thigh infection model assessed as bacterial load per gram of thigh at 200 mg/kg, sc administered 2 hrs postinfection and every 6 hrs thereafter for 1 day measured after 24 hrs (reference value: 8.6%)", "assay_type": "functional", "settings": "route subcutaneous"}, "[18]": {"test_system": "Staphylococcus aureus", "test": "Antibacterial activity against Staphylococcus aureus isolate 1306 assessed as reduction in bacterial count at 20 ug/ml after 24 hrs by time-kill assay", "assay_type": "functional, organism-based", "procedure,_shortened": "as §1"}, "[19]": {"test_system": "Staphylococcus aureus", "test": "Antibacterial activity against Staphylococcus aureus isolate 1306 by agar dilution method", "assay_type": "functional"}, "[20]": {"test_system": "Staphylococcus aureus", "test": "Antibacterial activity against Staphylococcus aureus isolate 1326 infected in Wistar rat thigh infection model assessed as bacterial load per gram of thigh at 200 mg/kg, sc administered 2 hrs postinfection and every 6 hrs thereafter for 1 day measured after 24 hrs (reference value: 8.6%)", "assay_type": "functional", "settings": "route subcutaneous"}, "[21]": {"test_system": "Staphylococcus aureus", "test": "Antibacterial activity against Staphylococcus aureus isolate 1552 by agar dilution method", "assay_type": "functional"}, "[22]": {"test_system": "Staphylococcus aureus", "test": "Effect on growth of Staphylococcus aureus isolate 1552 assessed as highest compound concentration at which cell growth occurred measured after 48 hrs", "assay_type": "functional", "procedure,_shortened": "as §3"}, "[23]": {"test_system": "Staphylococcus aureus", "test": "Effect on growth of against Staphylococcus aureus isolate 4666 assessed as highest compound concentration at which cell growth occurred measured after 48 hrs in presence of 2% NaCl", "assay_type": "functional", "procedure,_shortened": "as §2"}, "[24]": {"test_system": "Staphylococcus aureus", "test": "Antibacterial activity against Staphylococcus aureus isolate 1326 assessed as reduction in bacterial count at 20 ug/ml after 24 hrs by time-kill assay", "assay_type": "functional, organism-based", "procedure,_shortened": "as §1"}, "[25]": {"test_system": "Staphylococcus aureus", "test": "Effect on growth of Staphylococcus aureus isolate 1306 assessed as highest compound concentration at which cell growth occurred measured after 48 hrs", "assay_type": "functional", "procedure,_shortened": "as §3"}, "[26]": {"test_system": "Staphylococcus aureus", "test": "Antibacterial activity against Staphylococcus aureus isolate 4666 infected in Wistar rat thigh infection model assessed as bacterial load per gram of thigh at 200 mg/kg, sc administered 2 hrs postinfection and every 6 hrs thereafter for 1 day measured after 24 hrs (reference value: 8.6%)", "assay_type": "functional", "settings": "route subcutaneous"}, "[27]": {"test_system": "Staphylococcus aureus", "test": "Antibacterial activity against Staphylococcus aureus isolate 1552 assessed as reduction in bacterial count at 20 ug/ml after 24 hrs by time-kill assay", "assay_type": "functional, organism-based", "procedure,_shortened": "as §1"}, "[28]": {"test_system": "Staphylococcus aureus", "test": "Antibacterial activity against Staphylococcus aureus isolate 6083 infected in Wistar rat thigh infection model assessed as bacterial load per gram of thigh at 200 mg/kg, sc administered 2 hrs postinfection and every 6 hrs thereafter for 1 day measured after 24 hrs (reference value: 8.6%)", "assay_type": "functional", "settings": "route subcutaneous"}}, "note": "The source made the active and inactive calls. No cut-off for these calls is given here."}
{"compound": "Cc1onc(-c2ccccc2)c1C(=O)N[C@@H]1C(=O)N2[C@@H]1SC(C)(C)[C@@H]2C(=O)O", "note": "[OXACILLIN]", "values": [{"measurement": "inhibition", "setting": "[1]", "result": "Active"}, {"measurement": "Activity", "setting": "[2]", "result": 1, "unit": "µg/mL"}, {"measurement": "Activity", "setting": "[3]", "result": 8.8, "unit": "%"}, {"measurement": "MIC", "setting": "[4]", "result": 256, "unit": "µg/mL"}, {"measurement": "Activity", "setting": "[5]", "result": 9.7, "unit": "%"}, {"measurement": "MIC", "setting": "[6]", "result": 0.25, "unit": "µg/mL"}, {"measurement": "MIC", "setting": "[7]", "result": 6, "unit": "µg/mL"}, {"measurement": "inhibition", "setting": "[8]", "result": "Active"}, {"measurement": "MIC", "setting": "[9]", "result": 0.125, "unit": "µg/mL"}, {"measurement": "Activity", "setting": "[10]", "result": 0.5, "unit": "µg/mL"}, {"measurement": "inhibition", "setting": "[11]", "result": "inactive"}, {"measurement": "inhibition", "setting": "[12]", "result": "Active"}, {"measurement": "Activity", "setting": "[13]", "result": 1, "unit": "µg/mL"}, {"measurement": "Activity", "setting": "[14]", "result": 12.4, "unit": "%"}, {"measurement": "Activity", "setting": "[15]", "result": 0.5, "unit": "µg/mL"}, {"measurement": "MIC", "setting": "[16]", "result": 1, "unit": "µg/mL"}, {"measurement": "Activity", "setting": "[17]", "result": 9.1, "unit": "%"}, {"measurement": "inhibition", "setting": "[18]", "result": "Active"}, {"measurement": "MIC", "setting": "[19]", "result": 0.5, "unit": "µg/mL"}, {"measurement": "Activity", "setting": "[20]", "result": 4.3, "unit": "%"}, {"measurement": "MIC", "setting": "[21]", "result": 1, "unit": "µg/mL"}, {"measurement": "Activity", "setting": "[22]", "result": 64, "unit": "µg/mL"}, {"measurement": "Activity", "setting": "[23]", "result": 2, "unit": "µg/mL"}, {"measurement": "inhibition", "setting": "[24]", "result": "Active"}, {"measurement": "Activity", "setting": "[25]", "result": 32, "unit": "µg/mL"}, {"measurement": "Activity", "setting": "[26]", "result": 10.4, "unit": "%"}, {"measurement": "inhibition", "setting": "[27]", "result": "Active"}, {"measurement": "Activity", "setting": "[28]", "result": 6.2, "unit": "%"}]}
